According to ChEMBL document CHEMBL1124798, “Design of peptidomimetic delta opioid receptor antagonists using the message-address concept” (J Med Chem, 1990):
Where a SMILES comes first, the peptide text is derived from it. [ ]: non-standard residue; d: D form. The star is where a group is joined. Tyr(Nα,Nα-allyl2) = C=CCN(CC=C)[C@@H](Cc1ccc(O)cc1)C(=O)*; Aib = CC(C)(N)C(=O)O

Experiments:
[1] = target: Opioid receptors; delta & kappa (Homo sapiens) (UniProt P41145+P41143); test: Selectivity ratio was determined from Ke value of Opioid receptor kappa 1 and Opioid receptor delta 1; format: protein assay; details: Cavia porcellus
Opioid receptors; delta & kappa (Homo sapiens), sequence (P41143 whole entry, looked up): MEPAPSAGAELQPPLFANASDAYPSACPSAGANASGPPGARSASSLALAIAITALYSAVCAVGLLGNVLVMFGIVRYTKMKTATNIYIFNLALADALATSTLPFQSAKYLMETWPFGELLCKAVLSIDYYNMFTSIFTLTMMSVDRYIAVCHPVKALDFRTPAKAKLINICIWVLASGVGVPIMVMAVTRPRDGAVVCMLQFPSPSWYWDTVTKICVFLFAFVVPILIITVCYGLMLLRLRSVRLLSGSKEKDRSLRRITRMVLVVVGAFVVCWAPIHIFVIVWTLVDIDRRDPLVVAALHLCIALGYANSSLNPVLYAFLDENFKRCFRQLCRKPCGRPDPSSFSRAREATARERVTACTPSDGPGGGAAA
Opioid receptors; delta & kappa (Homo sapiens), sequence (P41145 whole entry, looked up): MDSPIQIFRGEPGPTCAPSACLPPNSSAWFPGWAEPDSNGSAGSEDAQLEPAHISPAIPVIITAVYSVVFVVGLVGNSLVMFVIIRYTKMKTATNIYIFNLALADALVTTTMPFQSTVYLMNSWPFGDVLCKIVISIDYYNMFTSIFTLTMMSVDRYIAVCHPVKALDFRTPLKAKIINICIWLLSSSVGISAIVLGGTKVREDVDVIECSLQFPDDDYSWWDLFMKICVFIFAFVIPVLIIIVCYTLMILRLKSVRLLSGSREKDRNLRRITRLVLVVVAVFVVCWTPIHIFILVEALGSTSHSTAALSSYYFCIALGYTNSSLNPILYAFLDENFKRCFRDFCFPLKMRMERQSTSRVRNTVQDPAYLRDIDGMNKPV
Procedure, shortened: (§1)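 Ratios of Ke values, μ/δ or κ/δ. Each Ke = [antagonist]/(IC50 ratio − 1). δ from DADLE in mouse vas deferens; μ (morphine) and κ (ethylketazocine) in guinea pig ileum. 15 min antagonist preincubation, n ≥ 3.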

[2] = target: Opioid receptors; mu & delta (Homo sapiens) (UniProt P41143+P35372); test: Selectivity ratio was determined from Ke value of Opioid receptor mu 1 and Opioid receptor delta 1; format: protein assay; details: Cavia porcellus; procedure, shortened: as §1
Opioid receptors; mu & delta (Homo sapiens), sequence (P35372 whole entry, looked up): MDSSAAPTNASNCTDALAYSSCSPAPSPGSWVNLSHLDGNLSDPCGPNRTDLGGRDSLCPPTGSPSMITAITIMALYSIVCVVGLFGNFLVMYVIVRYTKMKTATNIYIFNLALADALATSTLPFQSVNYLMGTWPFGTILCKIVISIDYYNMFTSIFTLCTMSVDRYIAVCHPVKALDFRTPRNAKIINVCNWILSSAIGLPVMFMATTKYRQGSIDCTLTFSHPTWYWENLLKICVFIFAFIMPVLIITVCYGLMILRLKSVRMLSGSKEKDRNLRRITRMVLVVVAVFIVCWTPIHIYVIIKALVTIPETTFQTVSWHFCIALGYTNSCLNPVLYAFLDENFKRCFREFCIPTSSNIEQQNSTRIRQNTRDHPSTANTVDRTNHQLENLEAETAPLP
Opioid receptors; mu & delta (Homo sapiens), sequence (P41143 whole entry, looked up): as the sequence (P41143 whole entry, looked up) above

[3] = target: Delta-type opioid receptor (Mus musculus) (UniProt P32300); test: Opioid receptor delta 1 antagonistic activity was measured by the displacement of DADLE in the mouse vas deferens at a concentration of 100 nM; format: functional
Delta-type opioid receptor (Mus musculus), sequence (P32300 whole entry): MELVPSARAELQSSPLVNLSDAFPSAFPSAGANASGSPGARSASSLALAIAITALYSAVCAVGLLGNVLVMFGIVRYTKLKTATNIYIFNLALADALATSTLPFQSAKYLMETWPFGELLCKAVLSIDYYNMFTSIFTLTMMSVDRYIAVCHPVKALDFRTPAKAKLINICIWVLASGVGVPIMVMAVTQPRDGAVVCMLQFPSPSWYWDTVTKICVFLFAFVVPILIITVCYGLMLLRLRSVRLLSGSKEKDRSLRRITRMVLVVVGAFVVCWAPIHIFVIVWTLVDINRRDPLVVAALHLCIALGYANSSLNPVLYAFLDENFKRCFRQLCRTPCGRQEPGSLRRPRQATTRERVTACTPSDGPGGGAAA
Procedure, shortened: (§2)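 Mouse vas deferens. Antagonist (nM, as stated on line) incubated with the preparation 15 min before testing. δ agonist [D-Ala2,D-Leu5]enkephalin.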

[4] = target: Kappa-type opioid receptor (Cavia porcellus) (UniProt P41144); test: Opioid receptor kappa 1 antagonistic activity was measured by the displacement of ethylketazocine in the guinea pig ileum at a concentration of 100 nM; format: functional, tissue-based
Kappa-type opioid receptor (Cavia porcellus), sequence (P41144 whole entry): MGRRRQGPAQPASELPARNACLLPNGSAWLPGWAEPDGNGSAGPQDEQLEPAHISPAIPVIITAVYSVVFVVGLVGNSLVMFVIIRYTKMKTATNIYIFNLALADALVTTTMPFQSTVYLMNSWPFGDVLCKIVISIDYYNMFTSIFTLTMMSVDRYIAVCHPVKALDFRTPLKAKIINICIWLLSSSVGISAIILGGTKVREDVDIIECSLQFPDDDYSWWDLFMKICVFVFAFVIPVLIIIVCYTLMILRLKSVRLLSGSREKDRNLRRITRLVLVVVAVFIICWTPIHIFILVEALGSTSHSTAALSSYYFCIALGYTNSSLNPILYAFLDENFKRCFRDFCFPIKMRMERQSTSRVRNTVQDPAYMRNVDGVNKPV
Procedure, shortened: (§3)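 Guinea pig ileum. Antagonist (nM, as stated on line) incubated 15 min before testing. Agonists: morphine (μ) and ethylketazocine (κ).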

[5] = target: Delta-type opioid receptor (Mus musculus) (UniProt P32300); test: Antagonist potency was determined as the ratio of [antagonist] to (IC50 ratio-1) for opioid receptor delta 1; format: functional
Procedure, shortened: (§4)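 Ke (nM) = [antagonist]/(IC50 ratio − 1). IC50 ratio is agonist IC50 with antagonist over the control IC50 in the same preparation. Antagonist preincubated 15 min. Agonists: DADLE in mouse vas deferens (δ); morphine (μ) and ethylketazocine (κ) in guinea pig ileum. n ≥ 3.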

[6] = target: Mu-type opioid receptor (Cavia porcellus) (UniProt P97266); test: Antagonist potency was determined as the ratio of [antagonist] to (IC50 ratio-1) for Opioid receptor mu 1; format: functional; procedure, shortened: as §4
Mu-type opioid receptor (Cavia porcellus), sequence (P97266 whole entry): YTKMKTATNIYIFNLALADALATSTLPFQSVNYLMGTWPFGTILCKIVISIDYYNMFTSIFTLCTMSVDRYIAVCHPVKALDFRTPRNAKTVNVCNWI

[7] = target: Kappa-type opioid receptor (Cavia porcellus) (UniProt P41144); test: Opioid receptor kappa antagonistic activity was measured by the displacement of ethylketazocine in the guinea pig ileum at a concentration of 100 nM; format: functional, tissue-based; procedure, shortened: as §3
[8] = target: Kappa-type opioid receptor (Cavia porcellus) (UniProt P41144); test: Antagonist potency was determined as the ratio of [antagonist] to (IC50 ratio-1) for Opioid receptor kappa 1; format: functional; procedure, shortened: as §4
[9] = target: Mu-type opioid receptor (Cavia porcellus) (UniProt P97266); test: Opioid receptor mu 1 antagonistic activity was measured by the displacement of morphine in the guinea pig ileum at a concentration of 100 nM; format: functional, tissue-based; procedure, shortened: as §3
[10] = target: Delta-type opioid receptor (Mus musculus) (UniProt P32300); test: Opioid receptor delta antagonistic activity was measured by the displacement of DADLE in the mouse vas deferens at a concentration of 100 nM; format: functional; procedure, shortened: as §2
[11] = target: Mu-type opioid receptor (Cavia porcellus) (UniProt P97266); test: Opioid receptor mu antagonistic activity was measured by the displacement of morphine in the guinea pig ileum at a concentration of 100 nM; format: functional, tissue-based; procedure, shortened: as §3
[12] = target: T1, Mu-type opioid receptor (Cavia porcellus, UniProt P97266); test: Binding affinity was measured by the displacement of [3H]- DAMGO in guinea pig brain membrane of Opioid receptor mu 1; format: cell membranes
T1 sequence (P97266 whole entry): as above
Procedure, shortened: (§5)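 Radioligand displacement from guinea pig brain membranes, modified Werling method. μ sites: [3H]DAMGO. δ sites: [3H]DADLE with 1 μM DAMGO. κ sites: [3H]ethylketazocine with 1 μM DAMGO.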

[13] = target: T2, Kappa-type opioid receptor (Cavia porcellus, UniProt P41144); test: Binding affinity was measured by the displacement of [3H]- EK in guinea pig brain membrane of Opioid receptor kappa 1; format: cell membranes; procedure, shortened: as §5
T2 sequence (P41144 whole entry): as the sequence (P41144 whole entry) above

[14] = target: T2, Kappa-type opioid receptor; test: Binding affinity was measured by the displacement of [3H]- EK in guinea pig brain membrane of opioid receptor kappa; format: cell membranes; procedure, shortened: as §5
[15] = target: T1, Mu-type opioid receptor; test: Binding affinity was measured by the displacement of [3H]- DAMGO in guinea pig brain membrane of opioid receptor mu; format: cell membranes; procedure, shortened: as §5

Compound | Selectivity ratio [1] | Selectivity ratio [2] | IC50 ratio [3] | IC50 ratio [4] | Ke [5] [nM] | Ke [6] [nM] | IC50 ratio [7] | Ke [8] [nM] | IC50 ratio [9] | IC50 ratio [10] | IC50 ratio [11] | Ki [12] [nM] | Ki [13] [nM] | Ki [14] [nM] | Ki [15] [nM]
CC(C)(S)[C@@H](NC(=O)[C@H](Cc1ccc(O)cc1)NC(=O)CNC(=O)[C@H](NC(=O)[C@@H](N)Cc1ccccc1)C(C)(C)S)C(=O)O | 202 | 52 |  |  |  |  |  |  |  |  |  |  |  |  | 
Cc1ccc2c3c([nH]c2c1)[C@@H]1Oc2c(O)ccc4c2[C@@]12CCN(CC1CC1)[C@H](C4)[C@]2(O)C3 | > 41 | 16 | 30 | 1.7 | 3.5 | 55 | 1.7 | > 143 | 2.8 | 30 | 2.8 |  |  |  | 
Oc1ccc2c3c1O[C@H]1c4[nH]c5ccccc5c4C[C@@]4(O)[C@@H](C2)N(CC2CC2)CC[C@]314 [NALTRINDOLE] |  |  |  |  |  |  |  |  |  |  |  | 3.8 | 332 | 332 | 
COc1cccc2c3c([nH]c12)[C@@H]1Oc2c(O)ccc4c2[C@@]12CCN(CC1CC1)[C@H](C4)[C@]2(O)C3 | > 120 | 32 | 66 | 1.5 | 1.5 | 50 | 1.5 | > 185 | 3 | 66 | 3 | 16 | 43 | 43 | 16
C=CCN(CC=C)[C@@H](Cc1ccc(O)cc1)C(=O)NC(C)(C)C(=O)NC(C)(C)C(=O)N[C@@H](Cc1ccccc1)C(=O)N[C@@H](CC(C)C)C(=O)O ({Tyr(Nα,Nα-allyl2)}-[Aib][Aib]FL-OH) | > 18 | > 24 | 15.6 | 0.8 | 69 | > 1670 | 0.8 | > 1250 | 0.6 | 15.6 | 0.6 | > 1000 | > 1000 | > 1000 | > 1000
Oc1ccc2c3c1O[C@H]1c4[nH]c5cc6ccccc6cc5c4C[C@@]4(O)[C@@H](C2)N(CC2CC2)CC[C@]314 | > 4 | > 4 | 4.7 | 0.91 | 27 | > 118 | 0.91 | > 100 | 0.85 | 4.7 | 0.85 |  |  |  | 
Oc1ccc2c3c1O[C@H]1c4[nH]c5cc(F)ccc5c4C[C@@]4(O)[C@@H](C2)N(CC2CC2)CC[C@]314 | > 38 | > 28 | 24 | 1.6 | 4.4 | > 125 | 1.6 | > 167 | 1.8 | 24 | 1.8 |  |  |  | 
Oc1ccc2[nH]c3c(c2c1)C[C@@]1(O)[C@H]2Cc4ccc(O)c5c4[C@@]1(CCN2CC1CC1)[C@H]3O5 | 1.8 | 0.7 | 4.7 | 3.1 | 27 | 19 | 3.1 | 48 | 6.4 | 4.7 | 6.4 |  |  |  | 
CCOc1cccc2c3c([nH]c12)[C@@H]1Oc2c(O)ccc4c2[C@@]12CCN(CC1CC1)[C@H](C4)[C@]2(O)C3 |  | 24 | 178 | 0.67 | 0.57 | 13 | 0.67 |  | 8.3 | 178 | 8.3 |  |  |  | 
CN1CC[C@]23c4c5ccc(O)c4O[C@H]2c2c(c4ccccc4n2C)C[C@@]3(O)[C@H]1C5 |  |  | 1.2 | 0.5 | > 416 | > 135 | 0.5 | > 200 | 0.74 | 1.2 | 0.74 |  |  |  | 
COc1ccc2c3c1O[C@H]1c4[nH]c5ccccc5c4C[C@@]4(O)[C@@H](C2)N(CC2CC2)CC[C@]314 |  |  | 1.5 | 0.6 | > 200 | > 333 | 0.6 | > 167 | 1.3 | 1.5 | 1.3 | 550 | > 1000 | > 1000 | 550
CN1CC[C@]23c4c5ccc(O)c4O[C@H]2c2[nH]c4ccccc4c2C[C@@]3(O)[C@H]1C5 [OXYMORPHINDOLE] |  |  | 1.6 | 0.6 | 5 | > 111 | 0.6 | > 167 | 0.9 | 1.6 | 0.9 | 468 | 4470 | 4470 | 468
Cc1cccc2c3c([nH]c12)[C@@H]1Oc2c(O)ccc4c2[C@@]12CCN(CC1CC1)[C@H](C4)[C@]2(O)C3 | > 221 |  | 67 | 1.3 |  |  | 1.3 | > 333 | 7.1 | 67 | 7.1 |  |  |  | 
Oc1ccc2c3c1O[C@H]1c4c(c5ccccc5n4-c4ccccc4)C[C@@]4(O)[C@@H](C2)N(CC2CC2)CC[C@]314 | > 49 | > 48 | 33 | 6.7 | 3.1 | > 149 | 6.7 | > 152 | 1.7 | 33 | 1.7 | 28 | 746 | 746 | 28
Oc1ccc2c3c1O[C@H]1c4[nH]c5c(O)cccc5c4C[C@@]4(O)[C@@H](C2)N(CC2CC2)CC[C@]314 | > 595 | > 264 | 239 | 1.4 | 0.42 | > 111 | 1.4 | > 250 | 1.9 | 239 | 1.9 |  |  |  | 
C=CCN1CC[C@]23c4c5ccc(O)c4O[C@H]2c2[nH]c4ccccc4c2C[C@@]3(O)[C@H]1C5 | > 75 | > 655 | 93 | 2.2 | 1.1 | > 714 | 2.2 | > 82 | 1.1 | 93 | 1.1 | 104 | 321 | 321 | 104
Oc1ccc2c3c1O[C@H]1c4[nH]c5c(ccc6ccccc65)c4C[C@@]4(O)[C@@H](C2)N(CC2CC2)CC[C@]314 | > 12 | > 55 | 12.1 | 0.9 | 9 | > 500 | 0.9 | > 111 | 1.2 | 12.1 | 1.2 |  |  |  | 
Oc1ccc2c3c1O[C@H]1c4[nH]c5c(F)cccc5c4C[C@@]4(O)[C@@H](C2)N(CC2CC2)CC[C@]314 | > 951 | 67 | 287 | 1.3 | 0.35 | 23 | 1.3 | > 333 | 5.3 | 287 | 5.3 | 49 | 321 | 321 | 49
CC(=O)O[C@@]12Cc3c([nH]c4ccccc34)[C@@H]3Oc4c(O)ccc5c4[C@@]31CCN(CC1CC1)[C@@H]2C5 | > 54 | > 111 | 43 | 1.8 | 2.4 | > 263 | 1.8 | > 127 | 1.4 | 43 | 1.4 |  |  |  | 
